Experimental findings from ChEMBL document CHEMBL1140185, “Conjugated chitosan as a novel platform for oral delivery of paclitaxel” (J Med Chem, 2008) are described below.

For orientation: bioavailability means dose-corrected exposure relative to a reference, in per cent. What is called IC50 is the midpoint of a concentration-inhibition curve. Lower therefore signals higher potency. One may read the AUC(0-t) as exposure summed from dosing to a finite time, without extrapolation to infinity. Read a low AUC(0-t) as less exposure. The half-life is the time in which the quantity being followed falls by half. High values mean slow loss, low ones fast loss.

≈ marks a conversion by molar mass, not a printed value.

Series [1] in a line: Oral bioavailability in cyclosporine A pretreated ICR mouse. Conditions: in vivo, in the assay text read “in ICR mouse” for “in cyclosporine A pretreated ICR mouse”. In kind it is ADME, organism-based. Put shortly: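 ICR mice (25-30 g) fasted 12 h, then gavaged with PTX or conjugate (PTX-equivalent). The oral solution included 15 mg/kg cyclosporine A where given. Retro-orbital blood spun at 3000g for 20 min; plasma PTX measured by HPLC. n = 4-5.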

Series [2] deals with NCI-H358. As to the kind of experiment: Anticancer activity against human NCI-H358 cells by MTT assay. It is filed as functional, cell-based. In general terms: Tetrazolium dyes change colour on reduction, which living cells bring about.
A short description of series [3]: Drug uptake in tumor of iv dosed C57BL/6 mouse bearing mouse B16F10 cells after 30 mins. It is filed as ADME, organism-based, C57BL6, Neoplasm, B16-F10. The settings on record: in vivo, 0.5 h.
The test system of a further series is MDA-MB-231. As to the kind of experiment: Anticancer activity against human MDA-MB-231 cells by MTT assay.
In the next series the test system is SK-OV-3. Nature of the series: Anticancer activity against human SKOV3 cells by MTT assay. In kind it is functional, cell-based.
The nature of series [4]: AUC (0 to 48 hrs) in ICR mouse at 10 mg/kg, iv. More on the design: time < 48 hr, dose 10 mg/kg, route intravenous. The settings on record: plasma. In kind it is ADME, organism-based. Put shortly:
(§1)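 ICR mice (25-30 g). IV arm: 10 mg/kg PTX in cremophor EL/ethanol via tail vein. Oral arm: 5 or 10 mg PTX-equivalent/kg conjugate in 10% DMSO by gavage after a 12 h fast. Retro-orbital blood taken into sodium citrate and spun 800g for 20 min. Plasma extracted with ethyl acetate; free PTX measured by HPLC. Oral bioavailability is relative to 10 mg/kg IV. n = 5.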

Series [5] has as its system Mus musculus. Nature of the series: Toxicity in human NCI-H358 cells xenografted NCR nu/nu mouse assessed as decrease in body weight at 10 mg/kg, iv. In kind it is organism-based. Also noted: dose 10 mg/kg, route intravenous. The settings on record: in vivo. Put shortly: (§2)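 Female athymic NCR nu/nu mice (20-25 g), inoculated sc with about 6 × 10^6 NCI-H358 cells. Dosing began at tumors ≥150 mm3: 10 mg/kg/day formulated PTX iv, or conjugate po, every other day for six doses. Saline and LMWC controls. Caliper volumes taken as (1/2)(L × W2), and body weight tracked. n = 8-12; Student's t-test.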
In general terms: Xenograft models place foreign cells or tissue in a host animal.

A short description of series [6]: Half life in ICR mouse at 10 mg/kg, iv. In kind it is ADME, organism-based. More on the design: dose 10 mg/kg, route intravenous. The settings on record: in vivo. Put shortly: as §1
Series [7] relates to Mus musculus. Nature of the series: Bioavailability in ICR mouse at 10 mg/kg, iv. In kind it is ADME, organism-based. Conditions: in vivo. The essentials:
as §1

Series [8] deals with NCI-H358. Nature of the series: Antitumor activity against human NCI-H358 cells xenografted NCR nu/nu mouse assessed as suppression of tumor growth at 10 mg/kg, iv. It is filed as functional. Put shortly: as §2

On to `CC(=O)O[C@H]1C(=O)[C@@]2(C)[C@H]([C@H](OC(=O)c3ccccc3)[C@]3(O)C[C@H](OC(=O)[C@H](O)[C@@H](NC(=O)c4ccccc4)c4ccccc4)C(C)=C1C3(C)C)[C@]1(OC(C)=O)CO[C@@H]1C[C@@H]2O` [PACLITAXEL], for which the bioavailability in [1] was 0.23%. For the same compound, the IC50 in the series on NCI-H358 [2] was found to be 3.8 µg/mL (≈ 4.45 µM); with MDA-MB-231, 3.9 µg/mL (≈ 4.57 µM); in the series with SK-OV-3, 4 µg/mL (≈ 4.68 µM). In series [3], this compound yielded a Drug uptake of 0.5%. Besides, the area under the curve AUC(0-t) at 48 h in series [4] was determined as 35300 ng·h/mL. In addition, the results for the Activity entry in the series with Mus musculus [5] and with NCI-H358 [8] were “Toxic” and 80%, respectively. The half-life in series [6] is 33.6 min. The F with Mus musculus [7] worked out at 100%.
